We go through 85 molecules from PubChem BioAssay AID651572 (The Scripps Research Institute Molecular Screening Center, 2012).

By inhibition is commonly meant the relative decrease from the control value, in per cent.

Structures are written as SMILES. Out of some 360,000 compounds screened, about 950 (0.26%) were called active. The list comes from a sample in which actives are over-represented; it also holds similar structures and randomly drawn compounds. A number with no mark means an inactive call.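 The calls were made as follows: active = inhibition above a per-plate limit, mean inhibition of low control wells plus 3 SD (cut at about 25% in these data); inactive = the rest.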

ADP-ribosylation factor GTPase-activating protein 1 (Rattus norvegicus), sequence (Q62848 1-136 limits assumed): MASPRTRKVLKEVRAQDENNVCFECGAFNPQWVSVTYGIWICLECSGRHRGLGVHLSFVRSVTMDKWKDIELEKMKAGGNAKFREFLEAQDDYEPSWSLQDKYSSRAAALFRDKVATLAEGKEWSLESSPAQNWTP

The target of this experiment is ADP-ribosylation factor GTPase-activating protein 1 (Rattus norvegicus) (UniProt Q62848). The experiment can be described thus: inhibitors of rat ARFGAP1 GAP activity, primary screen, biochemical, fluorescence polarization, GDP tracer (AID 651572).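 Also: 0% = DMSO wells with enzyme and 100% = wells lacking Arfgap1.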 As to conditions: Arfgap1-stimulated ARF1 GTP hydrolysis, GDP FP detection; at 16.5 µM; active compounds read high. Summed up:
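material = rat Arfgap1 catalytic domain, aa 1-136 | also added = human ARF1(Δ1-17)-GTP substrate | compound dosing = one concentration, 16.5 µM, DMSO 1.26% | times = GTP hydrolysis reaction 2 h at 25 °C | measured by = FP, GDP Alexa 633 tracer displaced from anti-GDP antibody, 620/688 nm | evaluation = percent inhibition of Arfgap1-stimulated GTP hydrolysis | replication = single well per compound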
For orientation: In fluorescence polarisation assays a small probe gives low polarisation when free and higher when bound to something large.
For `C[C@H]1[C@H](c2ccccc2)Oc2cc(Br)ccc2S(=O)(=O)N1Cc1cccc(F)c1`, the inhibition is -1.97%. `CCO[C@@H]1OC(C(N)=O)=C[C@H](c2ccc(Br)cc2)[C@H]1CCCO`: the inhibition is 37% (active). With `O=C(O)CCn1cc(/C=C/C(=O)c2ccc(Cl)cc2)c(-c2cccc(Br)c2)n1`, the inhibition is 26.5% (active). On to `COc1ccccc1C(=O)N1O[C@]23C=C[C@]14C[C@@H](O)CC[C@]4(C)C2CC[C@]1(C)[C@@H]([C@H](C)/C=C/[C@H](C)C(C)C)CC[C@H]13` (stereo not given in full), for which the inhibition was -2.43%. Then `OC(COc1cccc(OCC(O)CN2CCCC2)c1)CN1CCCC1` (stereo not given), with 28.2% (active); and `C=CCN=C1NC(c2cccc(C(F)(F)F)c2)C(C(=O)OC)=C(C)N1C` (stereo not given), with -13.8%; and `COC(=O)Cc1nnn2c1[C@H](C)[C@H](c1ccccc1[N+](=O)[O-])OCC2`, with 4.46%.

As for `CCSc1ccccc1C(=O)NCc1ccc(OC)cc1`, the inhibition is -5.39%.

In the case of `COC(=O)[C@]1(Cc2ccccc2)NC=C(C(=O)c2ccccc2)[C@@H]1c1cccc(OC)c1`, the inhibition is 1.68%.

For `Cc1ccc2nc(SCC(=O)N3CCN(c4ccccc4)CC3)nc(=O)n2c1`, the inhibition is 22.7%. Then `COc1cccc(CNC(=O)[C@H]2CCCN2C(=O)[C@H]2CCCN2C(=O)c2cc(F)cc(F)c2)c1`, with 9.87%. Then `Cc1[nH]nc2c1C(c1ccc(Br)cc1)NC2=O` (stereo not given), with 2.74%; and `Cc1cc(S(=O)(=O)N2CCOCC2)ccc1OCC(=O)Nc1cccc(C(F)(F)F)c1`, with 2.22%; and `COc1ccc(C(CNC(=O)c2cccc(S(=O)(=O)Nc3ccccc3Cl)c2)N2CCOCC2)cc1` (stereo not given), with 27% (active). `CCOC(=O)C1CCN(C(c2cc3cc(C)cc(C)c3[nH]c2=O)c2nnnn2C2CCCCC2)CC1` (stereo not given): the inhibition was 38.1% (active).

Turning to `Cc1ccc(NC(=O)c2ccc(Oc3ncccn3)cc2)cc1`, the inhibition is 25.6% (active). To `Cc1cc(C)c2[nH]c(=O)c(C(c3nnnn3Cc3ccc4c(c3)OCO4)N3CCCC3)cc2c1` (stereo not given) belongs 6.09%; to `CC(C)C[C@H](NC(=O)CC1CCCC1)C(=O)N1CCC[C@H]1C(=O)NCc1ccccc1`, 2.12%.

On to `COC(=O)C1=C(C)N(Cc2cccc(C(F)(F)F)c2)C(=NCc2cccc(C(F)(F)F)c2)NC1c1ccccc1C(F)(F)F` (stereo not given), for which the inhibition was 18.5%. To `O=C(NCc1ccccc1)c1ccc(CNc2c(N3CCCC3)c(=O)c2=O)cc1` belongs -4.58%; to `Fc1ccc(-c2ccc(-c3nn4c(-c5ccco5)nnc4s3)o2)cc1`, 3.63%.

Take `O=C(CCc1ccccc1)Nc1nn[nH]n1`: the inhibition was 11.2%. Then `O=C(Nc1ccccc1)c1cc2ccccc2[nH]1`, with -4.92%. Consider `CC(=O)C1=C(C)N(Cc2ccccc2)C(=S)NC1c1cccc(Br)c1` (stereo not given), for which the inhibition is 20.9%. Take `CCCCCCCCN1C(=O)[C@@H](CC(=O)NCCCC)C[C@@]2(C(=O)OC)C1=C[C@H](C(C)(C)C)O[C@@H]2C`: the inhibition is 3.82%. In the case of `CC1CCN(S(=O)(=O)c2ccc3[nH]c(=O)ccc3c2)CC1`, the inhibition is -6.93%. With `Cc1ccc(N)cc1CN1CCN(c2ncc(Cc3ccccc3)cn2)CC1`, the inhibition was -5.78%.

As to `O=C(NS(=O)(=O)c1cccs1)[C@H]1O[C@@H](n2ccc(=O)[nH]c2=O)[C@H](O)[C@@H]1O`, the inhibition was 1.8%. Then `COc1cccc(NC(=O)N(C)C[C@@H]2OCc3cn(nn3)CCCC(=O)N([C@@H](C)CO)C[C@H]2C)c1`, with 2.11%.

Regarding `Cc1nc(NC(=O)C(C)(C)C)sc1[N+](=O)[O-]`, the inhibition is -3.35%. Then `COc1ccc(Cl)cc1NC(=O)Cn1nc(-c2ccc(C)cc2)n(C)c1=S`, with 41.6% (active). To `CC(=O)Nc1ccc(S(=O)(=O)Nc2nccc(/C=C/c3ccccc3F)n2)cc1` belongs -5.08%; to `CCOC(=O)c1ccc(NC(=O)c2c(N)n(C)c(=O)[nH]c2=O)cc1`, 11%. On to `O=C(CN1CCN(c2ccccn2)CC1)NCc1cccs1`, for which the inhibition is 19.2%. As for `O=C(NC1CCCCC1)c1ccc(CNc2c(N3CCOCC3)c(=O)c2=O)cc1`, the inhibition was 26.4% (active). Then `CCc1c(-c2ccccc2OC)ncn1CCc1ccccc1OC`, with 2.34%; and `C[C@H](O)[C@@H]1C(=O)N2CCc3c([nH]c4c(-c5ccc6c(c5)OCO6)cccc34)[C@@H]2C[C@@H]1N(C)C(=O)c1ccco1`, with 1.71%. On to `CN1C(=O)C2CC(O)C(SC3CC4C(=O)N(C)C(=O)C4CC3O)CC2C1=O` (stereo not given), for which the inhibition is -0.39%. To `COC(=O)C1=C(C)N(Cc2ccccc2C(F)(F)F)C(=NCC2CC2)NC1c1cccc(Cl)c1` (stereo not given) belongs -11.5%; to `COC(=O)[C@]12C[C@H](CC(=O)NCc3cccc(C(F)(F)F)c3)C(=O)N(Cc3ccc4c(c3)OCO4)C1=C[C@H](COCc1ccccc1)O[C@@H]2C`, 5.08%. Then `CCn1c(SCc2cc(=O)n3ccsc3n2)nc2ccccc21`, with 26.2% (active); and `COc1ccccc1CCn1cnc(-c2ccccc2)c1C(C)C`, with 2.03%; and `O=C(O)c1ccc(COc2c(F)c(F)cc(F)c2F)o1`, with 5.24%. Then `CCC(=O)Nc1ccc2c(c1)nc(CCN1CCN(c3ccccn3)CC1)n2C`, with -11.6%.

Consider `COc1cccc(CNC(=O)[C@H]2CCCN2C(=O)[C@H]2CCCN2C(=O)c2ccc(F)cc2)c1`, for which the inhibition is 2.29%. For the molecule `CCOC(=O)c1ccc(NC(=O)c2c(NCc3ccccc3)[nH]c(=O)[nH]c2=O)cc1`, the inhibition is -10.9%. As to `CC(C)CNc1cccc2c1S(=O)(=O)N[C@H](CC(C)C)CO2`, the inhibition was 2.08%. Then `CCNS(=O)(=O)c1ccc(NC(=O)Nc2cccc(C(F)(F)F)c2)cc1`, with 28.9% (active); and `Cn1c(=O)[nH]c(=O)c2c1nc(N1CCN(C(c3ccccc3)c3ccccc3)CC1)n2CCO`, with -3.12%; and `Cc1ccc2nc(-c3ccc(CN4CCC(n5cc(-c6ccccc6)[nH]c5=O)CC4)cc3)c(-c3ccccc3)nc2c1`, with 8.03%. To `Clc1cccc2c1C1CC2CCN1Cc1ccccc1` (stereo not given) belongs 1.92%; to `Cc1ccc(-n2ncc3c(=O)n(-c4ccc(C)c(C)c4)c(-c4ccco4)nc32)cc1`, -1.3%; to `COc1ccc(CCNC(=O)CCC(=O)NC2CCCCC2)cc1OC`, 9.15%. To `O=C(O)CSCc1ccc(C(=O)O)o1` belongs 25.2% (active); to `CC[C@H](C)[C@H]1CNC(=O)C(=O)N1CC1CCN(CCc2ccc(OC)c(OC)c2)CC1`, 4.8%. As to `CN1CCCCC(NC(=O)C(C)(C)C)C1=O` (stereo not given), the inhibition was -2.4%. To `CCN1C(=O)N[C@@H]2C[C@H](C(=O)N3CCCC3)[C@H](C)[C@H](c3ccccc3)C[C@@H]21` belongs -0.64%. To `Cc1ccc2nc(N3C(=O)C(O)=C(C(=O)c4ccco4)C3c3cccc(O)c3)sc2c1` (stereo not given) belongs 28.5% (active); to `O=C(N[C@H](C(=O)N1CCC[C@H]1C(=O)NCCc1ccccc1Cl)c1ccccc1)c1ccccc1`, 0.74%; to `O=C(NCc1ccccc1)[C@H]1CCCN1C(=O)[C@H]1CCCN1C(=O)N1CCOCC1`, -1.77%. In the case of `Nc1ccn([C@@H]2O[C@H](C(=O)N[C@H]3CCCCNC3=O)[C@@H](O)[C@H]2O)c(=O)n1`, the inhibition is -7.26%. As to `COc1cccc(CC(=O)N2CCN(C(=O)C(=O)c3cccc(C(F)(F)F)c3)CC2)c1`, the inhibition was -7.68%.

`COc1ccc(NC(=O)c2ccccc2CC[N+](=O)[O-])cc1`: the inhibition was -2.01%. For `NC(=O)c1ncn([C@@H]2O[C@H](C(=O)O)[C@@H](O)[C@H]2O)n1`, the inhibition was -10.5%. For the molecule `COC(=O)C(C(=O)OC)c1ccccc1NS(=O)(=O)c1cccc2ccccc12`, the inhibition is -11.2%. Then `COCCNc1cc(-c2ccccc2)nc2cc(-c3cccc(F)c3)nn12`, with 26.4% (active); and `Cc1cc(NCCc2c[nH]c3ccccc23)ccc1Oc1cccnc1`, with 4.98%.

With `COc1ccc(Cl)cc1NC(=O)CN1CCN(C(=O)N2CCOCC2)CC1`, the inhibition is 15%. Then `CC(=O)c1cccc(-c2cnc3c(NC=O)cc(-c4ccccc4Oc4ccccc4)cn23)c1`, with -2.03%; and `CCCCCCCCN1C(=O)[C@@H](CC(=O)N2CCN(C(=O)OCC)CC2)C[C@@]2(C(=O)OC)C1=C[C@H](C1CCCC1)O[C@@H]2C`, with -12.9%; and `C[C@@H](CN1C2=NC[C@@H](Cc3ccccc3)N2C[C@H]1Cc1ccc(O)cc1)NC(=O)CCC1CCCCC1`, with 6.99%. Then `CN(C)CCNC(=O)c1cccc(-c2cnc3c(NC=O)cc(-c4cccc(C(F)(F)F)c4)cn23)c1`, with 5.54%. Take `Cc1noc(C)c1NC(=O)Nc1ccc2c(c1)C(=O)N([C@H](C)CO)C[C@H](C)[C@H](CN(C)Cc1ccncc1)OCCCC[C@@H](C)O2`: the inhibition was 7.37%. In the case of `Nc1[nH]c(C(=O)c2ccccc2)c(-c2ccc(Cl)cc2Cl)c1C(=O)c1ccccc1`, the inhibition is -3.18%. To `Cc1ccc(C)c(CN2CCC(CNC(=O)C3CCCN(c4ncnc5c4nc4n5CCCCC4)C3)CC2)c1` (stereo not given) belongs 1.05%. To `CCO[C@H]1OC(C(=O)N2CCCCCCC2)=C[C@@H](c2ccc(C(F)(F)F)cc2)[C@@H]1CCCO` belongs 5.85%. Then `c1ccc(-c2cc(-c3nnc4sc(-c5ccccn5)nn34)[nH]n2)cc1`, with 37.4% (active); and `COc1ccc(-c2ccccc2C2Cc3nnccc3CN2C(=O)Nc2ccccc2)cc1` (stereo not given), with 0.85%; and `COCCCNC(=O)C[C@H]1C[C@@]2(C(=O)OC)C(=C[C@H](C(C)(C)C)O[C@@H]2C)N(Cc2ccc3c(c2)OCO3)C1=O`, with 2.5%.

On to `C=CCN=C1NC(c2ccccc2)C(C(=O)OC)=C(C)N1Cc1ccc(C(F)(F)F)cc1` (stereo not given), for which the inhibition was 7.52%.

Turning to `COc1ccc(CC(N)c2csc(NC(=O)Nc3ccc(C(C)C)cc3)n2)cc1` (stereo not given), the inhibition is 16%. To `COc1cc(C2C(C(=O)c3ccco3)=C(O)C(=O)N2c2cc(C)on2)ccc1OCc1ccccc1` (stereo not given) belongs -0.46%; to `COc1ccc(NC(=S)NCc2cccs2)c(OC)c1`, 7.24%; to `Cc1ccc(-n2ncc3c2ncn2nc(-c4ccco4)nc32)c(C)c1`, 44.3% (active).

With `COC(=O)Cc1nnn2c1[C@H](C)[C@@H](OC)c1cc(Br)ccc1-2`, the inhibition is -3.05%.
